Active and inactive are the calls of the source. The rule behind the calls is not given here.
Tests used:
[1] = target: T1, Adenosine receptor A1 (Homo sapiens, UniProt P30542); assay: Displacement of [3H]DPCPX from human adenosine A1 receptor expressed in CHO cells after 120 mins; assay type: cell-based
T1 sequence (P30542 whole entry): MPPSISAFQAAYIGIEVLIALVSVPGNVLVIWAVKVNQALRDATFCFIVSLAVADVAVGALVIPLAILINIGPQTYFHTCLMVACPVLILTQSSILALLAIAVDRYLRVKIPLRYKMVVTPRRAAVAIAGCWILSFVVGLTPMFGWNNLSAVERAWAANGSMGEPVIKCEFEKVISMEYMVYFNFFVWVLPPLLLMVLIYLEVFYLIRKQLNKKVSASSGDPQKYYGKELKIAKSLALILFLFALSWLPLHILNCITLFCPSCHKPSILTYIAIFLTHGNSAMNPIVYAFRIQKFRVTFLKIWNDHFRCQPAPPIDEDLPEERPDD

[2] = target: T2, Adenosine receptor A2a (Homo sapiens, UniProt P29274); assay: Displacement of [3H]NECA from human adenosine A2A receptor expressed in CHO cells at 10 uM after 120 mins; assay type: cell-based
[3] = target: T3, Adenosine receptor A3 (Homo sapiens, UniProt P0DMS8); assay: Displacement of [125I]AB-MECA from human adenosine A3 receptor expressed in CHO cells after 120 mins; assay type: cell-based
T3 sequence (P0DMS8 whole entry): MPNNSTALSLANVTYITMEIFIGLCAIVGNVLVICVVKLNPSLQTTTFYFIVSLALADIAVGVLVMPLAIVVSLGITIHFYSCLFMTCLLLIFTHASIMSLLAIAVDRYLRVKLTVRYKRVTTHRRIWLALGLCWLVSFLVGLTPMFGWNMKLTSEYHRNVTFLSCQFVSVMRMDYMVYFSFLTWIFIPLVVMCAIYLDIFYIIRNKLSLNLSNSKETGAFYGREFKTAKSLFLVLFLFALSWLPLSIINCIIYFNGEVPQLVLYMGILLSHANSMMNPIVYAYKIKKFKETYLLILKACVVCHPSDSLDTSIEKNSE

[4] = species on record: Mus musculus; assay: Toxicity in Swiss albino mouse assessed as change in gross behavior by rotarod test relative to control; assay type: organism-based; conditions: in vivo
Outline: (§1)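 Male Swiss albino mice on the rota-rod, counting falls from the rotating rod at the doses used in passive avoidance. Compared with saline- and CMC-treated mice.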

[5] = species on record: Mus musculus; assay: Toxicity in Swiss albino mouse assessed as change in motor coordination by measuring number of falls from the rotating rod by rotarod test relative to control; assay type: organism-based; conditions: in vivo; outline: as §1
[6] = target: T2, Adenosine receptor A2a; assay: Displacement of [3H]NECA from human adenosine A2A receptor expressed in CHO cells after 120 mins; assay type: cell-based
[7] = target: T4, Adenosine receptor A3 (Homo sapiens) (UniProt P0DMS8); assay: Displacement of [125I]AB-MECA from human adenosine A3 receptor expressed in CHO cells at 10 uM after 120 mins; assay type: cell-based
T4 sequence (whole entry): T3 sequence (P0DMS8 whole entry)

[8] = target: T5, Adenosine receptor A2b (Homo sapiens) (UniProt P29275); assay: Antagonist activity at human recombinant adenosine A2B receptor expressed in CHO cells assessed as inhibition of NECA-induced cAMP accumulation at 10 uM after 15 mins by liquid scintillation spectrometry; assay type: functional, cell-based; set-up: scale not given: the % may be the effect or the level left
T5 sequence (whole entry): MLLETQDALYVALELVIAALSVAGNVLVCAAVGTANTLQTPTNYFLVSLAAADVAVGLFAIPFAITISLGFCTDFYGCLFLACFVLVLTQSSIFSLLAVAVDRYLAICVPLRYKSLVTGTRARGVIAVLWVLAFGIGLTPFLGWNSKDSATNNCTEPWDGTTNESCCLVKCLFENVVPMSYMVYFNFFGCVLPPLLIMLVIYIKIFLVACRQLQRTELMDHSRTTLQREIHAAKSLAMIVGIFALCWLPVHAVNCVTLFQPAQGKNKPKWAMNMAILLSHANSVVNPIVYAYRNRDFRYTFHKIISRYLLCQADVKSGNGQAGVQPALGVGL
Outline: (§2)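 CHO cells expressing human A2B receptor, plated about 30000 per well and used after 24 h. Preincubated 15 min at 37 °C in DMEM with ADA (1 U/mL) and Ro20-1724 (20 μM). Compound at 10 μM was tested alone or with an EC50 concentration of NECA determined the same day. cAMP was measured by [3H]cAMP competition with bovine adrenal binding protein. Output is % of cAMP production versus agonist maximal effect.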

[9] = target: T5, Adenosine receptor A2b (Homo sapiens); assay: Agonist activity at human recombinant adenosine A2B receptor expressed in CHO cells assessed as cAMP accumulation at 10 uM after 15 mins by liquid scintillation spectrometry (reference value: 50%); assay type: functional, cell-based; outline: as §2
[10] = target: T6, Adenosine receptor A1 (Homo sapiens) (UniProt P30542); assay: Displacement of [3H]DPCPX from human adenosine A1 receptor expressed in CHO cells at 10 uM after 120 mins; assay type: cell-based
T6 sequence (whole entry): T1 sequence (P30542 whole entry)

[11] = target: T6, Adenosine receptor A1 (Homo sapiens); assay: Antagonist activity at human recombinant adenosine A1 receptor expressed in CHO cells assessed as inhibition of NECA-induced cAMP accumulation at 1 nM to 10 uM after 15 mins by liquid scintillation spectrometry; assay type: functional, cell-based
Outline: (§3)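 Human A1-transfected CHO cells, preincubated 15 min at 37 °C with ADA (1 U/mL) and Ro20-1724 (20 μM). Cells received 1 μM forskolin plus 100 nM NECA, with or without compound (1 nM–10 μM), for 15 min. Stopped with 0.4 N HCl and neutralized with KOH. cAMP was measured by [3H]cAMP (2 nM) binding-protein competition, 150 min at 0 °C, with filtration and scintillation counting. Levels are % of forskolin (100%). Mean ± SEM of ≥3 experiments in duplicate.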

[12] = target: T1, Adenosine receptor A1; assay: Antagonist activity at human recombinant adenosine A1 receptor expressed in CHO cells assessed as inhibition of NECA-induced cAMP accumulation after 15 mins by liquid scintillation spectrometry; assay type: functional, cell-based; outline: as §3
[13] = tested on: Mus musculus; assay: Antiamnesic activity in Swiss albino mouse CPA-induced amnesia model assessed as time taken to enter dark compartment during training session at 3 mg/kg, ip administered 30 mins prior to session by passive avoidance test (reference value: 16.6 +/- 4.1 secs); assay type: functional; conditions: route intraperitoneal
[14] = tested on: Mus musculus; assay: Antiamnesic activity in Swiss albino mouse CPA-induced amnesia model assessed as time taken to enter dark compartment during retention session at 3 mg/kg, ip administered 30 mins prior to session by passive avoidance test (reference value: 61.2 +/- 9.0 secs); assay type: functional; conditions: route intraperitoneal

T2 sequence (P29274 whole entry): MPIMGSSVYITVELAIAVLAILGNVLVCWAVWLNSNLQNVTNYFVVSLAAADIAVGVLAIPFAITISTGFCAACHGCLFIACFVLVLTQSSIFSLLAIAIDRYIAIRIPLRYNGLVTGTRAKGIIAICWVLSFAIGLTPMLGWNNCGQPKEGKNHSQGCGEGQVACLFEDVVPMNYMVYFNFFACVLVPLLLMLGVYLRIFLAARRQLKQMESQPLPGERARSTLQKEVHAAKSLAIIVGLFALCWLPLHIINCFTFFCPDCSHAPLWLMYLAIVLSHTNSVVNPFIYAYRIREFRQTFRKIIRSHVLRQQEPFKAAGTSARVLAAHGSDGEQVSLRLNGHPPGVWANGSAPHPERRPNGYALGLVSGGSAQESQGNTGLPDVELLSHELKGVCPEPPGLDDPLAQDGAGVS

SMILES	Ki [1]	inhibition [2]	Ki [3]	Activity [4]	Activity [5]	Ki [6]	inhibition [7]	Activity [8]	Activity [9]	inhibition [10]	Activity [11]	IC50 [12]	Time [13]	Time [14]
O=c1c2ncn3nc(-c4ccccc4)cc3c2c(C2CCCCC2)nn1Cc1ccccc1	172 nM	56%	308 nM	Non-toxic	Non-toxic	–	–	–	–	–	–	–	–	–
CCc1nc2c(=O)n(Cc3ccccc3)nc(C3CCCC3)c2c2cc(-c3ccccc3)nn12	3.5 nM	–	–	Non-toxic	Non-toxic	662 nM	43%	–	–	–	–	–	–	–
S=c1c2ncn3nc(-c4ccccc4)cc3c2c(C2CCCCC2)nn1Cc1ccccc1	9.5 nM	8%	–	Non-toxic	Non-toxic	–	31%	58.9%	4.8%	–	–	–	–	–
Cc1nc2c(=O)n(Cc3ccccc3)nc(C3CCCCC3)c2c2cc(-c3ccccc3)nn12	9.5 nM	7%	–	Non-toxic	Non-toxic	–	35%	57.8%	2.1%	–	–	–	–	–
CCc1nc2c(=O)n(Cc3ccccc3)nc(-c3ccc(Cl)cc3)c2c2cc(-c3ccccc3)nn12	–	10%	–	Non-toxic	Non-toxic	–	51%	–	–	35%	inactive	–	–	–
Cc1nc2c(=O)n(Cc3ccccc3)nc(-c3ccsc3)c2c2cc(-c3ccccc3)nn12	–	57%	–	Non-toxic	Non-toxic	–	37%	–	–	8%	–	–	–	–
CCc1nc2c(=O)n(Cc3ccccc3)nc(-c3cccs3)c2c2cc(-c3ccccc3)nn12	–	65%	–	Non-toxic	Non-toxic	–	30%	–	–	16%	inactive	–	–	–
O=c1c2ncn3nc(-c4ccccc4)cc3c2c(-c2ccc(Cl)cc2)nn1Cc1ccccc1	–	56%	–	Non-toxic	Non-toxic	–	31%	–	–	26%	–	–	–	–
O=c1c2ncn3nc(-c4ccccc4)cc3c2c(-c2ccsc2)nn1Cc1ccccc1	–	–	–	Non-toxic	Non-toxic	69.2 nM	24%	–	–	26%	–	–	–	–
O=c1c2ncn3nc(-c4ccccc4)cc3c2c(C2CCCC2)nn1Cc1ccccc1	32.3 nM	–	64 nM	Non-toxic	Non-toxic	75.5 nM	–	–	–	–	–	–	–	–
Cc1nc2c(=S)n(Cc3ccccc3)nc(C3CCCC3)c2c2cc(-c3ccccc3)nn12	–	18%	–	Non-toxic	Non-toxic	–	13%	–	–	51%	–	–	–	–
CCc1nc2c(=O)n(Cc3ccccc3)nc(-c3ccsc3)c2c2cc(-c3ccccc3)nn12	–	41%	–	Non-toxic	Non-toxic	–	36%	–	–	5%	–	–	–	–
Cc1nc2c(=O)n(Cc3ccccc3)nc(-c3cccs3)c2c2cc(-c3ccccc3)nn12	–	–	–	Non-toxic	Non-toxic	2600 nM	15%	–	–	21%	–	–	–	–
O=c1c2ncn3nc(-c4ccccc4)cc3c2c(-c2cccs2)nn1Cc1ccccc1	–	–	–	Non-toxic	Non-toxic	51 nM	16%	–	–	45%	–	–	–	–
O=c1c2ncn3nc(-c4ccccc4)cc3c2c(-c2cccnc2)nn1Cc1ccccc1	–	–	–	Non-toxic	Non-toxic	–	21%	–	–	–	–	–	–	–
S=c1c2ncn3nc(-c4ccccc4)cc3c2c(C2CCCC2)nn1Cc1ccccc1	12.9 nM	37%	–	Non-toxic	Non-toxic	–	54%	–	–	–	–	–	–	–
Cc1nc2c(=S)n(Cc3ccccc3)nc(C3CCCCC3)c2c2cc(-c3ccccc3)nn12	–	0%	–	Non-toxic	Non-toxic	–	30%	–	–	33%	–	–	–	–
Cc1nc2c(=O)n(Cc3ccccc3)nc(-c3ccc(Cl)cc3)c2c2cc(-c3ccccc3)nn12	–	28%	–	Non-toxic	Non-toxic	–	25%	–	–	24%	–	–	–	–
CCc1nc2c(=S)n(Cc3ccccc3)nc(C3CCCC3)c2c2cc(-c3ccccc3)nn12	4.7 nM	35%	–	Non-toxic	Non-toxic	–	24%	–	–	–	–	–	–	–
CCc1nc2c(=O)n(Cc3ccccc3)nc(C3CCCCC3)c2c2cc(-c3ccccc3)nn12	15.2 nM	0%	–	Non-toxic	Non-toxic	–	40%	–	–	–	–	–	–	–
Cc1nc2c(=O)n(Cc3ccccc3)nc(C3CCCC3)c2c2cc(-c3ccccc3)nn12	6.2 nM	53%	–	Non-toxic	Non-toxic	–	41%	–	–	–	–	5.1 nM	–	–
CCCn1c(=O)c2[nH]c(C3CCCC3)nc2n(CCC)c1=O [1,3-DIPROPYL-8-CYCLOPENTYLXANTHINE [DPCPX]]	–	–	–	–	–	–	–	–	–	–	–	–	0.275 min	1.53 min
CCc1nc2c(=S)n(Cc3ccccc3)nc(C3CCCCC3)c2c2cc(-c3ccccc3)nn12	–	0%	–	Non-toxic	Non-toxic	–	42%	–	–	–	–	–	–	–

Source: ChEMBL document CHEMBL3351777, “Further studies on pyrazolo[1',5':1,6]pyrimido[4,5-d]pyridazin-4(3H)-ones as potent and selective human A1 adenosine receptor antagonists” (Eur J Med Chem, 2015)
